Assay outcomes: PubChem, Broad Institute
T cruzi intra: intracellular Trypanosoma cruzi inhibition. activity score (inhibition), % at 5.01 µM. AID 651903. 4.9% of 22,000 active. intracellular Trypanosoma cruzi in host cells, plate reader; in the data active = activity score above about 55%;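 note: parasites and compound incubated about four days before reading; 0% = median of neutral control wells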
A1 apoptosis 2: A1 inhibition read as caspase activation; 24,000 tested, under 10 active; caspase activation, % (no concentration beside the values); MEF A1-2A-BIM cells, caspase-Glo luminescence, 3 h; percent of clofoctol response, DMSO zero; AID 2465; in the data active = caspase activation above about 5.9%
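system = A1-2A-BIM-expressing MEF cells | quantity = 2500 MEF cells/well | dosing = 50 nL compound per well, pinned | schedule = overnight cell settling, then 3 h compound exposure, 37 °C | signal = luminescence from DEVD-luciferin Caspase-Glo reagent, 1:1 in 50 mM HEPES, 1 h RT | read-out = Caspase-3/7 activation, seen as rise in luminescence signal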
INS-1E ATP HTS: preserves ATP levels in cytokine-treated INS-1E cells; INS-1E cytokine-induced death, ATP luminescence, 48 h; normalised: neutral wells 0, positive control 100; protection from cytokine-induced ATP loss, % at 10 µM; 0.1% of 20,000 active;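 active = mean replicate protection from cytokine-induced ATP loss at least 50% and at least 75% of replicates each reaching 50%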
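Test system: INS-1E rat cells | Quantity: 8000 cells per well | Medium: Phenol-red-free RPMI with 5% fetal bovine serum | Reagent: Cytokine cocktail of IFN-γ, TNF-α and IL-1β | Doses: One compound concentration, pin transfer | Timing: 48 h co-treatment, 10 min post-lysis read | Technique: Luminescent ATP assay (CellTiter-Glo)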
* marks the source's active call; other numbers are inactive results; ? = inconclusive; · = not tested or not shown. Many of the other results were omitted from the sample, so hits are more common in it than they were.

SMILES	T cruzi intra	A1 apoptosis 2	INS-1E ATP HTS
COc1ccc(NC(=O)Nc2ccc3c(c2)CC(=O)N([C@@H](C)CO)C[C@H](C)[C@@H](CN(C)Cc2ccc(C(=O)Nc4ccccc4N)cc2)O3)cc1	63*	-1	-6
C[C@@H]1CN([C@H](C)CO)C(=O)CCCn2nncc2CO[C@H]1CN(C)S(=O)(=O)c1ccc(-n2cccn2)cc1	-3	-1	·
C[C@@H]1CN([C@H](C)CO)C(=O)Cc2cc(NS(=O)(=O)c3ccc(Cl)cc3)ccc2O[C@H]1CN(C)Cc1ccc(Oc2ccccc2)cc1	64*	·	-11
C[C@@H]1CN([C@H](C)CO)C(=O)Cc2cc(NC(=O)Nc3cccc4ccccc34)ccc2O[C@@H]1CN(C)Cc1ccc2c(c1)OCO2	71*	·	-34
C[C@H]1CN([C@@H](C)CO)C(=O)Cc2cc(NS(=O)(=O)c3cn(C)cn3)ccc2O[C@@H]1CN(C)C(=O)Nc1ccc(F)cc1	·	·	-9
C[C@@H]1CN([C@H](C)CO)C(=O)c2cc(NS(=O)(=O)c3ccc(Cl)cc3)ccc2O[C@@H]1CN(C)Cc1ccc(-c2ccccc2)cc1	24	1	-31
C[C@H]1CN([C@@H](C)CO)C(=O)Cc2cc(NC(=O)Cc3ccccc3)ccc2O[C@H]1CN(C)Cc1ccc(Cl)c(Cl)c1	57*	1	-27
C[C@@H]1CN([C@@H](C)CO)C(=O)c2cccc(NC(=O)c3nc4ccccc4s3)c2O[C@@H]1CN(C)C(=O)Nc1ccc(F)cc1	7	·	-4
C[C@H](CO)N1C[C@H](C)[C@@H](CN(C)Cc2ccc(C(=O)Nc3ccccc3N)cc2)Oc2ccc(NC(=O)C3CC3)cc2CC1=O	·	0	·
C[C@H](CO)N1C[C@H](C)[C@H](CN(C)Cc2ccc(Cl)c(Cl)c2)Oc2c(NC(=O)CCCCCC(=O)Nc3ccccc3N)cccc2C1=O	66*	-1	15
Cc1ccc(S(=O)(=O)Nc2ccc3c(c2)C(=O)N([C@H](C)CO)C[C@H](C)[C@@H](CN(C)C(=O)Nc2ccccc2)OCCCC[C@H](C)O3)cc1	·	-1	·
C[C@H](CO)N1C[C@H](C)[C@H](CN(C)Cc2ccncc2)Oc2ncc(-c3cccc(C(F)(F)F)c3)cc2C1=O	46	0	·
Cc1ccc(S(=O)(=O)Nc2ccc3c(c2)C(=O)N([C@H](C)CO)C[C@H](C)[C@H](CN(C)Cc2ccc(C(F)(F)F)cc2)O3)cc1	69*	0	-18
CC(C)NC(=O)Nc1ccc2c(c1)C(=O)N([C@@H](C)CO)C[C@H](C)[C@H](CN(C)Cc1ccc(Oc3ccccc3)cc1)O2	13	·	-9
COc1ccc(S(=O)(=O)Nc2ccc3c(c2)CC(=O)N([C@H](C)CO)C[C@@H](C)[C@@H](CN(C)S(=O)(=O)c2ccccc2)O3)cc1	74*	1	7
CNC[C@@H]1Oc2ccc(NC(=O)C3CCCCC3)cc2C(=O)N([C@H](C)CO)C[C@H]1C	-20	-1	14
O=C(NO)c1cccc(C(=O)N/N=C/c2cccc(O)c2O)c1	1	-6	-27
C[C@@H]1CN([C@@H](C)CO)C(=O)c2cccc(NS(=O)(=O)c3ccc(Cl)cc3)c2O[C@H]1CN(C)Cc1ccc(C(=O)Nc2ccccc2N)cc1	56*	-1	-1
COc1ccc(CN(C)C[C@@H]2Oc3ccc(NS(=O)(=O)c4cccs4)cc3CC(=O)N([C@H](C)CO)C[C@H]2C)cc1	16	·	4
Cc1noc(C)c1S(=O)(=O)Nc1ccc2c(c1)C(=O)N([C@@H](C)CO)C[C@H](C)[C@@H](CN(C)C(=O)CCC(F)(F)F)OCCCC[C@H](C)O2	·	1	·
C[C@@H]1CN([C@@H](C)CO)C(=O)Cc2cc(NC(=O)Nc3ccc(C(F)(F)F)cc3)ccc2O[C@@H]1CN(C)Cc1ccc(C(=O)Nc2ccccc2N)cc1	84*	·	-28
C[C@H]1CN([C@@H](C)CO)C(=O)Cc2cc(NS(C)(=O)=O)ccc2O[C@@H]1CN(C)Cc1ccc(-c2ccccc2)cc1	?	-2	14
C[C@@H]1CN([C@@H](C)CO)C(=O)CCCn2nncc2CO[C@H]1CN(C)S(=O)(=O)c1ccc(Oc2ccccc2)cc1	8	0	·
C[C@@H]1CN([C@H](C)CO)C(=O)c2cccc(N(C)C)c2O[C@H]1CN(C)Cc1ccc(Oc2ccccc2)cc1	70*	0	-40
